Experimental data collected from several papers.
Protocols differ between the studies behind these lines.
STK32A: Serine/threonine-protein kinase 32A (STK32A, Homo sapiens, UniProt Q8WU08)
STK17B: Serine/threonine-protein kinase 17B (STK17B, Homo sapiens, UniProt O94768)
ache: Acetylcholinesterase (ache, Electrophorus electricus, UniProt O42275)

Structure (SMILES)	target	assay	setting	quantity	result
CCCOc1ccc(OC)c(F)c1C(=O)c1ccc(C(=O)N[C@@H]2CNC[C@H]2NC(=O)c2ccc3[nH]ncc3c2)cc1	RAC-gamma serine/threonine-protein kinase (AKT3, Homo sapiens, UniProt Q9Y243)	enzyme activity, inhibitor	0.1 µM	remaining activity	88%
Cn1c2c(c3ccc(Cl)c(Cl)c31)C(C#N)C1(CCCC1)NC2=O (stereo not drawn)	STK32A	thermal stability, DSF	10 µM	ΔTm	-0.2 °C
O=C(NCCCNc1nc(Nc2cccc(NC(=O)N3CCCC3)c2)ncc1Br)C1CCC1	STK17B	enzyme activity, inhibitor, radiometric	1 µM	remaining activity	0%
COc1cc2c(cc1OC)C(=O)N(CC1CCN(Cc3cccc(C#N)c3)CC1)C2	ache	enzyme activity, inhibitor	1 µM	inhibition	4.99%
Cn1c2c(c3ccc(Cl)c(Cl)c31)C(C#N)C(C)(C)NC2=O (stereo not drawn)	STK32A	thermal stability, DSF	10 µM	ΔTm	-0.1 °C
COc1cc2c(cc1OC)C(=O)N(Cc1cccnc1)C2	ache	enzyme activity, inhibitor	1 µM	inhibition	0.13%
CN1CCc2cc(Nc3ncc(C4CC4)c(NCCCNC(=O)C4CCC4)n3)ccc2C1	STK17B	enzyme activity, inhibitor, radiometric	1 µM	remaining activity	4%
CC(C)(C)c1nc2c(s1)c1nc(N)ncc1c1ccc(NS(=O)(=O)c3c(F)cccc3F)c(F)c12	Mitogen-activated protein kinase kinase kinase 21 (MAP3K21, Homo sapiens, UniProt Q5TCX8)	enzyme activity, inhibitor, radiometric	1 µM	remaining activity	90%
Cc1nn(CC(F)(F)F)cc1Nc1ncc(C2CC2)c(NCCCNC(=O)C2CCC2)n1	STK17B	enzyme activity, inhibitor, radiometric	1 µM	remaining activity	13%
COc1cc2c(cc1OC)C(=O)N(Cc1ccc(-c3cccs3)nc1)C2	ache	enzyme activity, inhibitor	1 µM	inhibition	-4.2%
NS(=O)(=O)c1ccc(CNc2ccnc(Nc3cccc(NC(=O)N4CCCC4)c3)n2)cc1	STK17B	enzyme activity, inhibitor, radiometric	1 µM	remaining activity	96%
CCCCCCCOc1ccc(CCC(N)(CO)COP(=O)(O)O)cc1C(F)(F)F (stereo not drawn)	Sphingosine 1-phosphate receptor 1 (S1PR1, Homo sapiens, UniProt P21453)	calcium signal, agonist, fluorescence		Emax	92%
COc1cc2c(cc1OC)C(=O)N(CC1CCN(Cc3ccsc3)CC1)C2	ache	enzyme activity, inhibitor	1 µM	inhibition	13.9%
O=C(NCCCNc1nc(Nc2cccc(NC(=O)N3CCCC3)c2)ncc1I)c1cccs1	STK17B	enzyme activity, inhibitor, radiometric	1 µM	remaining activity	4%
N#Cc1ccc(/C=C/CN(CC[C@H](N)C(=O)O)C[C@H]2O[C@@H](n3cnc4c(N)ncnc43)[C@H](O)[C@@H]2O)cc1	Histone-arginine methyltransferase CARM1 (CARM1, Homo sapiens, UniProt Q86X55)	enzyme activity, inhibitor	1 µM	activity vs control	100%
O=C(Nc1cccc(Nc2ncc(Br)c(NCCc3cnc[nH]3)n2)c1)N1CCCC1	STK17B	enzyme activity, inhibitor, radiometric	1 µM	remaining activity	1%
COc1cc2c(cc1OC)C(=O)N(Cc1nccc3ccccc13)C2	ache	enzyme activity, inhibitor	1 µM	inhibition	-0.79%
O[C@@H]1[C@H](O)CO[C@H]1n1cnc2c(NCc3cccc(Cl)c3)nc(Cl)nc21	Adenosine receptor A1 (ADORA1, Homo sapiens, UniProt P30542)	ligand displacement, radioligand	10 µM, cell membranes	inhibition	36%
